Calls of active or inactive are those of the source. No cut-off for these calls is given here.
What was measured:
[1] = AUC in monkey at 3 mg/kg, po; type: ADME, organism-based, Macaca mulatta; conditions: rhesus monkey, in vivo
In short: (§1)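 Monkey PK used 1 mpk IV and 3 mpk PO. Readouts were plasma clearance (mL/min/kg), Vdss (L/kg), t½ (h), oral AUC (µM·h) and bioavailability F (%).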

[2] = tested on: Rattus norvegicus; assay: AUC in rat at 30 mg/kg, po; conditions: in vivo
[3] = Plasma clearance in monkey at 1 mg/kg, iv or 3 mg/kg, po; type: ADME, organism-based, Macaca mulatta; conditions: rhesus monkey; in short: as §1
[4] = Half life in dog at 1 mg/kg, iv or 10 mg/kg, po; conditions: in vivo
[5] = tested on: Mus musculus; assay: Antidiabetic activity in C57Bl/6NCrl mouse assessed as reduction in glucose excursion at 0.1 mg/kg, po administered via gavage pretreated for 30 mins followed by glucose-challenge measured 60 mins post dose by OGTT relative to control; type: functional; parameters: scale not given: the % may be the effect or the level left
In short: (§2)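 Lean C57Bl/6 mice got oral vehicle or drug 30 min before the glucose challenge. Blood glucose was monitored for 60 min after oral administration and expressed as area under the curve (glucose excursion). Doses ranged from 0.03 to 30 mpk.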

[6] = tested on: Rattus norvegicus; assay: Oral bioavailability in rat at 30 mg/kg; conditions: in vivo
[7] = tested on: Mus musculus; assay: Antidiabetic activity in C57Bl/6NCrl mouse assessed as increase in plasma GLP1 (7 to 36) amide levels at 1 mg/kg, po administered via gavage pretreated followed by glucose-challenge measured after 10 mins; type: functional, organism-based
[8] = tested on: Mus musculus; assay: Antidiabetic activity in C57Bl/6NCrl mouse assessed as reduction in glucose excursion at 1 mg/kg, po administered via gavage pretreated for 30 mins followed by glucose-challenge measured 60 mins post dose by OGTT relative to control; type: functional; parameters: scale not given: the % may be the effect or the level left; in short: as §2
[9] = tested on: Mus musculus; assay: Antidiabetic activity in lepr db/db mouse assessed as reduction in glucose excursion at 10 mg/kg, po by OGTT; type: functional, organism-based
[10] = Volume of distribution at steady state in monkey at 1 mg/kg, iv or 3 mg/kg, po; type: ADME, organism-based, Macaca mulatta; conditions: rhesus monkey, in vivo, read-out: Vdss; in short: as §1
[11] = tested on: Rattus norvegicus; assay: Antidiabetic activity in Sprague-Dawley rat assessed as reduction in glucose excursion at 3 mg/kg, po pretreated followed by glucose challenge measured after 10 to 30 mins by OGTT; type: functional, organism-based
In short: (§3)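 Sprague-Dawley rats underwent an oral glucose tolerance test with glucose excursion measured. Sitagliptin was dosed at 1 mpk and agonist at 3 mpk, alone or co-administered.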

[12] = tested on: Mus musculus; assay: Antidiabetic activity in C57Bl/6NCrl mouse assessed as reduction in glucose excursion at 0.3 mg/kg, po administered via gavage pretreated for 30 mins followed by glucose-challenge measured 60 mins post dose by OGTT relative to control; type: functional; parameters: scale not given: the % may be the effect or the level left; in short: as §2
[13] = tested on: Mus musculus; assay: Antidiabetic activity in C57Bl/6NCrl mouse assessed as reduction in glucose excursion at 1 to 30 mg/kg, po administered via gavage pretreated for 30 mins followed by glucose-challenge measured 60 mins post dose by OGTT relative to control; type: functional; parameters: scale not given: the % may be the effect or the level left; in short: as §2
[14] = Oral bioavailability in monkey at 3 mg/kg; type: ADME, organism-based, Macaca mulatta; conditions: rhesus monkey, in vivo; in short: as §1
[15] = Volume of distribution at steady state in dog at 1 mg/kg, iv or 10 mg/kg, po; conditions: in vivo, read-out: Vdss
[16] = Plasma clearance in dog at 1 mg/kg, iv or 10 mg/kg, po
[17] = tested on: Mus musculus; assay: Antidiabetic activity in C57Bl/6NCrl mouse assessed as reduction in glucose excursion administered via oral gavage pretreated for 30 mins followed by glucose-challenge measured 60 mins post dose by OGTT; type: functional, organism-based; in short: as §2
[18] = AUC in dog at 10 mg/kg, po; conditions: in vivo
[19] = tested on: Rattus norvegicus; assay: Antidiabetic activity in Sprague-Dawley rat assessed as reduction in glucose excursion at 3 mg/kg, po pretreated followed by glucose challenge measured after 10 to 30 mins in presence of sitagliptin by OGTT; type: functional, organism-based; in short: as §3
[20] = tested on: Mus musculus; assay: Antidiabetic activity in C57Bl/6NCrl mouse assessed as reduction in glucose excursion at 0.03 mg/kg, po administered via gavage pretreated for 30 mins followed by glucose-challenge measured 60 mins post dose by OGTT relative to control; type: functional; parameters: scale not given: the % may be the effect or the level left; in short: as §2
[21] = molecular target: T1, Glucose-dependent insulinotropic receptor (Mus musculus) (UniProt Q7TQP3); assay: (§4) Agonist activity at mouse GPR119 assessed as increase in cAMP level; type: functional
T1 sequence (whole entry): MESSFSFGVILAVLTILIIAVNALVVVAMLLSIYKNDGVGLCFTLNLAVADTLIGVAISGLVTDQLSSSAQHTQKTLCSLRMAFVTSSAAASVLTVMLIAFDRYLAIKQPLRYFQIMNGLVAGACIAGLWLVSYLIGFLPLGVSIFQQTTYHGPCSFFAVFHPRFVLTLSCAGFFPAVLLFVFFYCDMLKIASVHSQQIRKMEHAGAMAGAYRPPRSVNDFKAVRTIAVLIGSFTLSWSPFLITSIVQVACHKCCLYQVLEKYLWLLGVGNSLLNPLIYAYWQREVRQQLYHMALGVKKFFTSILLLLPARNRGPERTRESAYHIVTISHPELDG

[22] = molecular target: T2, Glucose-dependent insulinotropic receptor (Mus musculus, UniProt Q7TQP3); assay: as §4; type: functional
T2 sequence (Q7TQP3 whole entry): T1 sequence (whole entry)

[23] = tested on: Mus musculus; assay: Antidiabetic activity in diet-induced obese mouse assessed as reduction in glucose excursion at 1 to 3 mg/kg, po by OGTT; type: functional, organism-based
[24] = Half life in rat at 1 mg/kg, iv or 30 mg/kg, po; conditions: in vivo
[25] = tested on: Mus musculus; assay: Antidiabetic activity in C57Bl/6NCrl mouse assessed as increase in plasma GLP1 (7 to 36) amide levels at 1 mg/kg, po administered via gavage pretreated followed by glucose-challenge measured after 10 mins in presence of sitagliptin; type: functional, organism-based
[26] = Volume of distribution at steady state in rat at 1 mg/kg, iv or 30 mg/kg, po; conditions: in vivo, read-out: Vdss
[27] = tested on: Mus musculus; assay: Glucose lowering effect in C57Bl/6NCrl mouse assessed as reduction in glucose level at 3 mg/kg, po administered via gavage pretreated for 30 mins followed by glucose-challenge measured after 20 mins by OGTT relative to control; type: functional; parameters: scale not given: the % may be the effect or the level left
In short: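 Overnight-fasted mice got compound or vehicle orally at 3 to 10 mg/kg. Glucose (3 g/kg po) was given 30 min post-dose. Blood glucose was read by hand-held glucometer before dosing, before glucose and 20 min after glucose. Glucose lowering (%) = [(1 − 20 min glucose of treated / 20 min glucose of vehicle) × 100].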

[28] = tested on: Mus musculus; assay: Glucose lowering effect in po dosed GPR119 deficient mouse assessed as reduction in glucose level by OGTT; type: functional, organism-based
[29] = molecular target: T3, Glucose-dependent insulinotropic receptor (Homo sapiens) (UniProt Q8TDV5); assay: (§5) Agonist activity at human GPR119 expressed in HEK293 cells assessed as increase in cAMP level after 30 mins by LANCE assay; type: functional, cell-based
T3 sequence (whole entry): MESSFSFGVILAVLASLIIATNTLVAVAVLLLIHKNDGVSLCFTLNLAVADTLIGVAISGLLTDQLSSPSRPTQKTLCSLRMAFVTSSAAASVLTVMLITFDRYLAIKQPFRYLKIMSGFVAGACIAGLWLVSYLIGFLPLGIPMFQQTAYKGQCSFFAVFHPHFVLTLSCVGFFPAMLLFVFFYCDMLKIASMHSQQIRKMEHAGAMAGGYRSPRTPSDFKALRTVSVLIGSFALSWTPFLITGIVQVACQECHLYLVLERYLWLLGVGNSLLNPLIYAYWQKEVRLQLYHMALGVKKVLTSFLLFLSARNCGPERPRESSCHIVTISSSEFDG

[30] = molecular target: T4, Glucose-dependent insulinotropic receptor (Homo sapiens, UniProt Q8TDV5); assay: as §5; type: functional, cell-based
T4 sequence (Q8TDV5 whole entry): T3 sequence (whole entry)

[31] = tested on: Mus musculus; assay: Antidiabetic activity in C57Bl/6NCrl mouse assessed as maximum plasma concentration required for reduction in glucose excursion at 0.3 mg/kg, po administered via gavage pretreated for 30 mins followed by glucose-challenge measured 60 mins post dose by OGTT; type: functional, organism-based; parameters: dose 0.3 mg/kg
In short: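 Lean C57Bl/6 mice were dosed orally 30 min before the glucose challenge (oGTT, glucose followed for 60 min). Plasma Cmax was taken at t = 1 h after the 0.3 mPk dose.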

[32] = Protein binding in rat assessed as unbound fraction at 10 uM; type: ADME, cell-free; conditions: plasma
[33] = Half life in monkey at 1 mg/kg, iv or 3 mg/kg, po; type: ADME, organism-based, Macaca mulatta; conditions: rhesus monkey, in vivo; in short: as §1

Question: What does the source list for `CC1(OC(=O)N2C[C@H]3COC[C@@H](C2)[C@@H]3Oc2ncnc(Nc3ccc(C#N)cc3Cl)c2F)CC1`?
Answer: AUC [1]: 13 µM·h; AUC [2]: 63 µM·h; clearance [3]: 0.186 L/h/kg; half-life [4]: 70 h; Activity [5]: 23%; F [6]: 35%; Activity [7]: Active; Activity [8]: 49%; Activity [9]: Active; Vd [10]: 2.6 L/kg; Activity [11]: Active; Activity [12]: 46%; Activity [13]: 50%; bioavailability [14]: 38%; Vd [15]: 4.4 L/kg; clearance [16]: 0.0462 L/h/kg; Activity [17]: Dose-dependent effect; AUC [18]: 131 µM·h; Activity [19]: Active; Activity [20]: 21%; %max [21]: 99%; EC50 [22]: 0.058 µM; Activity [23]: Active; half-life [24]: 8.8 h; Activity [25]: Active; Vd [26]: 5.8 L/kg; Activity [27]: 29%; Activity [28]: inactive; %max [29]: 92%; EC50 [30]: 0.01 µM; Cmax [31]: 60 nM; Fu [32]: 1%; half-life [33]: 12 h

— ChEMBL document CHEMBL4145595, “Discovery of MK-8282 as a Potent G-Protein-Coupled Receptor 119 Agonist for the Treatment of Type 2 Diabetes” (ACS Med Chem Lett, 2018)
